Structures are written as SMILES.

The species named for one experiment is Cavia porcellus. In words: Percent inhibition of SRS-A induced contraction minus percent inhibition of 25 mM KCl induced contractions at a conc of 5(uM). It is filed as functional. An outline of the steps:
(§1)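 Ileum segments (proximal to Peyer's patch) from male Hartley guinea pigs (400–600 g) were held in modified Tyrode's at 37.5 °C under 95% O2-5% CO2, with isometric recording. Partially purified guinea pig SRS-A or 25 mM KCl was dosed for 60–80% maximal contraction, then reapplied after 15 min compound exposure with five bath changes. Value is percent inhibition versus vehicle controls (3 vs 3 tissues), SRS-A minus KCl.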
Broadly, the Inhibition is the change of the read-out against control, counted positive when it falls. On to `CSc1ccc2c(c1Cl)CN(S(=O)(=O)NS(=O)(=O)N1CCc3ccc(SC)c(Cl)c3C1)CC2`, for which the Inhibition is listed as 25%.

On to `O=S(=O)(NS(=O)(=O)N1CCc2c(Cl)c(Cl)c(Cl)c(Cl)c2C1)N1CCc2c(Cl)c(Cl)c(Cl)c(Cl)c2C1`, for which the Inhibition came out at 14%.

As to `O=S(=O)(NS(=O)(=O)N1CCc2c(Br)cccc2C1)N1CCc2c(Br)cccc2C1`, the Inhibition is 29%.

As for `O=S(=O)(NS(=O)(=O)N1CCc2c(Br)ccc(Br)c2C1)N1CCc2c(Br)ccc(Br)c2C1`, the Inhibition is recorded as 50%.

With `COc1ccc(OC)c2c1CCN(S(=O)(=O)NS(=O)(=O)N1CCc3c(OC)ccc(OC)c3C1)C2`, the Inhibition was determined as 12%.

For the compound `O=S(=O)(NS(=O)(=O)N1CCc2cc(Cl)ccc2C1)N1CCc2cc(Cl)ccc2C1`, the Inhibition is 1%.

As for `O=S(=O)(NS(=O)(=O)N1CCc2ccc(C(F)(F)F)c(C(F)(F)F)c2C1)N1CCc2ccc(C(F)(F)F)c(C(F)(F)F)c2C1`, the Inhibition is listed as 27%.

For the compound `O=S(=O)(NC1CC1c1ccc(Cl)c(Cl)c1)NS(=O)(=O)NC1CC1c1ccc(Cl)c(Cl)c1` (centres undefined), the Inhibition came out at 42%.

As for `CC1c2c(ccc(Cl)c2Cl)CCN1S(=O)(=O)NS(=O)(=O)N1CCc2ccc(Cl)c(Cl)c2C1C` (centres undefined), the Inhibition came out at 48%.

`O=S(=O)(NS(=O)(=O)N1CCc2ccc([S+]([O-])C(Cl)(Cl)Cl)cc2C1)N1CCc2ccc([S+]([O-])C(Cl)(Cl)Cl)cc2C1` (centres undefined): the Inhibition worked out at 28%.

On to `O=S(=O)(NC1CC1c1ccccc1)NS(=O)(=O)NC1CC1c1ccccc1` (centres undefined), for which the Inhibition came out at 17%.

In the case of `O=S(=O)(NS(=O)(=O)N1CCc2ccc(Br)cc2C1)N1CCc2ccc(Br)cc2C1`, the Inhibition was 26%.

As for `O=S(=O)(NS(=O)(=O)N1CCc2ccc(Cl)c(Cl)c2C1c1ccccc1)N1CCc2ccc(Cl)c(Cl)c2C1c1ccccc1` (centres undefined), the Inhibition came to 20%.

Turning to `O=S(=O)(NS(=O)(=O)N1CCc2ccc(Cl)c(Cl)c2C1Cc1ccccc1)N1CCc2ccc(Cl)c(Cl)c2C1Cc1ccccc1` (centres undefined), the Inhibition turned out to be 8%.

`CCCCCCC1c2c(ccc(Cl)c2Cl)CCN1S(=O)(=O)NS(=O)(=O)N1CCc2ccc(Cl)c(Cl)c2C1CCCCCC` (centres undefined): the Inhibition was -5%.

In the case of `O=S(=O)(NS(=O)(=O)N1CCc2c(cccc2-c2ccccc2)C1)N1CCc2c(cccc2-c2ccccc2)C1`, the Inhibition stood at 13%.

On to `O=S(=O)(NS(=O)(=O)N1CCc2ccc(Cl)c(Cl)c2C1C1CCCC1)N1CCc2ccc(Cl)c(Cl)c2C1C1CCCC1` (centres undefined), for which the Inhibition amounted to 4%.

On to `O=S(=O)(NS(=O)(=O)N1CCc2ccc(Cl)c(SC(F)(F)C(F)F)c2C1)N1CCc2ccc(Cl)c(SC(F)(F)C(F)F)c2C1`, for which the Inhibition stood at 22%.

Regarding `Cc1ccc2c(c1Cl)CN(S(=O)(=O)NS(=O)(=O)N1CCc3ccc(C)c(Cl)c3C1)CC2`, the Inhibition stood at 34%.

Turning to `O=S(=O)(NS(=O)(=O)N1CCc2cc(Cl)c(Cl)cc2C1)N1CCc2cc(Cl)c(Cl)cc2C1`, the Inhibition is listed as 40%.

`O=S(=O)(NS(=O)(=O)N1CCc2ccc(Cl)c(Cl)c2C1)N1CCc2ccc(Cl)c(Cl)c2C1`: the Inhibition is 42%.

Regarding `O=S(=O)(NS(=O)(=O)N1CCc2cc(Cl)ccc21)N1CCc2cc(Cl)ccc21`, the Inhibition was found to be 13%.

As for `O=S(=O)(NS(=O)(=O)N1CCc2ccc(Cl)c(Cl)c2C1C1CC1)N1CCc2ccc(Cl)c(Cl)c2C1C1CC1` (centres undefined), the Inhibition is recorded as 47%.

For `CC1Cc2ccc(Cl)c(Cl)c2CN1S(=O)(=O)NS(=O)(=O)N1Cc2c(ccc(Cl)c2Cl)CC1C` (centres undefined), the Inhibition turned out to be 18%.

Consider `COc1ccc2c(c1Cl)CN(S(=O)(=O)NS(=O)(=O)N1CCc3ccc(OC)c(Cl)c3C1)CC2`, for which the Inhibition amounted to 20%.

For the compound `O=S(=O)(NS(=O)(=O)N1CCc2ccc(Cl)cc2C1)N1CCc2ccc(Cl)cc2C1`, the Inhibition worked out at 18%.

The species named for another experiment is Cavia porcellus. In words: Percent inhibition of SRS-A induced contraction minus percent inhibition of 25 mM KCl induced contractions at a conc of 5(uM); Not statistically significant. It is filed as functional. An outline of the steps:
as §1
Regarding `O=S(=O)(NS(=O)(=O)N1CCc2c(Cl)cccc2C1)N1CCc2c(Cl)cccc2C1`, the Inhibition came to 8%.

With `O=S(=O)(NS(=O)(=O)N1CCc2cc(Cl)c(Cl)c(Cl)c2C1)N1CCc2cc(Cl)c(Cl)c(Cl)c2C1`, the Inhibition was determined as 11%.

For the compound `CC(=O)c1ccc2c(c1)CN(S(=O)(=O)NS(=O)(=O)N1CCc3ccc(C(C)=O)cc3C1)CC2`, the Inhibition was 4%.

For the compound `O=S(=O)(NS(=O)(=O)N1CCc2cccc(Cl)c2C1)N1CCc2cccc(Cl)c2C1`, the Inhibition was 16%.

On to `O=S(=O)(NS(=O)(=O)N1CCc2c(Br)cc(Br)c(Br)c2C1)N1CCc2c(Br)cc(Br)c(Br)c2C1`, for which the Inhibition is given as 7%.

The species named for the next experiment is Cavia porcellus. The experiment in a line: Percent inhibition of SRS-A induced contraction minus percent inhibition of 25 mM KCl induced contractions at a conc of 5(uM); Percent enhancement of tissue contraction compared to control. It is filed as functional. An outline of the steps: as §1
For `COc1ccc2c(c1OC)CN(S(=O)(=O)NS(=O)(=O)N1CCc3ccc(OC)c(OC)c3C1)CC2`, the Inhibition is on record as 5%.

With `COc1ccc2c(c1)CN(S(=O)(=O)NS(=O)(=O)N1CCc3ccc(OC)cc3C1)CC2`, the Inhibition is 6%.

The species named for another experiment is Cavia porcellus. The experiment in a line: Percent inhibition of SRS-A induced contraction minus percent inhibition of 25 mM KCl induced contractions at a conc of 50(uM). It is filed as functional. An outline of the steps:
as §1
As for `O=S(=O)(NS(=O)(=O)N1CCc2cc(Cl)ccc2C1)N1CCc2cc(Cl)ccc2C1`, the Inhibition amounted to 1%.

On to `O=S(=O)(NS(=O)(=O)N1CCc2ccccc2CC1)N1CCc2ccccc2CC1`, for which the Inhibition came out at 14%.

Regarding `O=S(=O)(NC1Cc2ccccc2C1)NS(=O)(=O)NC1Cc2ccccc2C1`, the Inhibition is on record as 11%.

Regarding `O=S(=O)(NC1CCCC[C@@H]1c1ccccc1)NS(=O)(=O)NC1CCCC[C@H]1c1ccccc1` (some centres undefined), the Inhibition is listed as 41%.

As to `O=S(=O)(NS(=O)(=O)N1CCc2ccccc21)N1CCc2ccccc21`, the Inhibition is -13%.

A further experiment is filed under the species Cavia porcellus. In words: Percent inhibition of SRS-A induced contraction minus percent inhibition of 25 mM KCl induced contractions at a conc of 50(uM); Not statistically significant. It is filed as functional. The method, boiled down: as §1
Regarding `O=S(=O)(NS(=O)(=O)N1CCc2ccccc2C1)N1CCc2ccccc2C1`, the Inhibition was determined as 10%.
